From ChEMBL document CHEMBL1817567, “Design of benzimidazole- and benzoxazole-2-thione derivatives as inhibitors of bacterial hyaluronan lyase” (Eur J Med Chem, 2011)
≈ marks a conversion by molar mass, not a printed value. Calls of active or inactive are those of the source. No cut-off for these calls is given here.

Key:
[1] = Inhibition of Streptococcus agalactiae 4755 hyaluronidase at pH 7.4 after 3 hrs by turbidimetric analysis
In short: (§1)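 Same turbidimetric hyaluronan-lyase assay at pH 7.4 (citrate–phosphate/NaCl): SagHyal4755 2.9 ng, hyaluronan (2 mg/ml stock), BSA, 3.8% DMSO final, 3 h at 37 °C. CTAB (2.5%, in 0.5 M NaOH) precipitation, 20 min at 25 °C, A600. Activity scaled between no-inhibitor and no-enzyme samples.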

[2] = target: T1, Hyaluronidase (Bos taurus) (UniProt Q8SQG8+Q5E985); assay: Inhibition of bovine testes hyaluronidase at 200 uM after 30 mins at pH 5 by turbidimetric analysis; format: protein assay
[3] = target: T1, Hyaluronidase (Bos taurus); assay: Inhibition of bovine testes hyaluronidase at 380 uM after 30 mins at pH 5 by turbidimetric analysis; format: protein assay
[4] = target: T1, Hyaluronidase (Bos taurus); assay: Inhibition of bovine testes hyaluronidase at 49 uM after 30 mins at pH 5 by turbidimetric analysis; format: protein assay
[5] = target: T1, Hyaluronidase (Bos taurus); assay: Inhibition of bovine testes hyaluronidase at 4200 uM after 30 mins at pH 5 by turbidimetric analysis; format: protein assay
[6] = target: T1, Hyaluronidase (Bos taurus); assay: Inhibition of bovine testes hyaluronidase at 460 uM after 30 mins at pH 5 by turbidimetric analysis; format: protein assay
[7] = target: T1, Hyaluronidase (Bos taurus); assay: Inhibition of bovine testes hyaluronidase at 180 uM after 30 mins at pH 5 by turbidimetric analysis; format: protein assay
[8] = target: T1, Hyaluronidase (Bos taurus); assay: Inhibition of bovine testes hyaluronidase at 190 uM after 30 mins at pH 5 by turbidimetric analysis; format: protein assay
[9] = target: T1, Hyaluronidase (Bos taurus); assay: Inhibition of bovine testes hyaluronidase at 170 uM after 30 mins at pH 5 by turbidimetric analysis; format: protein assay
[10] = target: T1, Hyaluronidase (Bos taurus); assay: Inhibition of bovine testes hyaluronidase at 100 uM after 30 mins at pH 5 by turbidimetric analysis; format: protein assay
[11] = target: T1, Hyaluronidase (Bos taurus); assay: Inhibition of bovine testes hyaluronidase at 400 uM after 30 mins at pH 5 by turbidimetric analysis; format: protein assay
[12] = target: T1, Hyaluronidase (Bos taurus); assay: Inhibition of bovine testes hyaluronidase at 3800 uM after 30 mins at pH 5 by turbidimetric analysis; format: protein assay
[13] = target: T1, Hyaluronidase (Bos taurus); assay: Inhibition of bovine testes hyaluronidase at 130 uM after 30 mins at pH 5 by turbidimetric analysis; format: protein assay
[14] = target: T1, Hyaluronidase (Bos taurus); assay: Inhibition of bovine testes hyaluronidase at 63 uM after 30 mins at pH 5 by turbidimetric analysis; format: protein assay
[15] = target: T1, Hyaluronidase (Bos taurus); assay: Inhibition of bovine testes hyaluronidase at 80 uM after 30 mins at pH 5 by turbidimetric analysis; format: protein assay
[16] = target: T1, Hyaluronidase (Bos taurus); assay: Inhibition of bovine testes hyaluronidase at 2000 uM after 30 mins at pH 5 by turbidimetric analysis; format: protein assay
[17] = target: T1, Hyaluronidase (Bos taurus); assay: Inhibition of bovine testes hyaluronidase at 150 uM after 30 mins at pH 5 by turbidimetric analysis; format: protein assay
[18] = Aqueous solubility of the compound in water; format: physicochemical
In short: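 Turbidity at 600 nm of test compound in DMSO added to citrate–phosphate buffer (pH 5 and pH 7.4), water and BSA (0.2 mg/ml stock), at various concentrations, read against a water reference. Enzyme testing used only concentrations showing no turbidity.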

Streptococcus agalactiae [19] = assay: Inhibition of Streptococcus agalactiae 4755 hyaluronidase at 380 uM after 30 mins at pH 5.0 by turbidimetric analysis
In short: (§2)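 SagHyal4755 (2.9 ng) with BSA and hyaluronan (2 mg/ml stock) in citrate–phosphate/NaCl buffer pH 5.0, 3.8% DMSO final, 30 min at 37 °C. Stopped by alkaline 2.5% CTAB, then 20 min at 25 °C. Residual-substrate turbidity read at 600 nm; no-inhibitor sample = 100%, no-enzyme sample = 0% activity. Enzyme-free compound controls were run.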

Streptococcus agalactiae [20] = assay: Inhibition of Streptococcus agalactiae 4755 hyaluronidase at 49 uM after 30 mins at pH 5.0 by turbidimetric analysis; in short: as §2
Streptococcus agalactiae [21] = assay: Inhibition of Streptococcus agalactiae 4755 hyaluronidase at 170 uM after 30 mins at pH 5.0 by turbidimetric analysis; in short: as §2
Streptococcus agalactiae [22] = assay: Inhibition of Streptococcus agalactiae 4755 hyaluronidase at 460 uM after 30 mins at pH 5.0 by turbidimetric analysis; in short: as §2
Streptococcus agalactiae [23] = assay: Inhibition of Streptococcus agalactiae 4755 hyaluronidase at 400 uM after 30 mins at pH 5.0 by turbidimetric analysis; in short: as §2
Streptococcus agalactiae [24] = assay: Inhibition of Streptococcus agalactiae 4755 hyaluronidase at 200 uM after 3 hrs at pH 7.4 by turbidimetric analysis; in short: as §1
Streptococcus agalactiae [25] = assay: Inhibition of Streptococcus agalactiae 4755 hyaluronidase at 200 uM after 30 mins at pH 5.0 by turbidimetric analysis; in short: as §2
Streptococcus agalactiae [26] = assay: Inhibition of Streptococcus agalactiae 4755 hyaluronidase at 190 uM after 30 mins at pH 5.0 by turbidimetric analysis; in short: as §2
Streptococcus agalactiae [27] = assay: Inhibition of Streptococcus agalactiae 4755 hyaluronidase at 3800 uM after 30 mins at pH 5.0 by turbidimetric analysis; in short: as §2
Streptococcus agalactiae [28] = assay: Inhibition of Streptococcus agalactiae 4755 hyaluronidase at 100 uM after 30 mins at pH 5.0 by turbidimetric analysis; in short: as §2
Streptococcus agalactiae [29] = assay: Inhibition of Streptococcus agalactiae 4755 hyaluronidase at 180 uM after 30 mins at pH 5.0 by turbidimetric analysis; in short: as §2

Row | Structure (SMILES) | IC50 [1] | inhibition [2] | inhibition [3] | inhibition [4] | inhibition [5] | inhibition [6] | inhibition [7] | inhibition [8] | inhibition [9] | inhibition [10] | inhibition [11] | inhibition [12] | inhibition [13] | inhibition [14] | inhibition [15] | inhibition [16] | inhibition [17] | solubility [18] | also measured
1 | CCn1c(=S)n(C(C)=O)c2ccccc21 | 19 µM | inactive | inactive | inactive | inactive | inactive | inactive | inactive | inactive | inactive | inactive | inactive | inactive | inactive | inactive | inactive | inactive | 380 µM (≈ 83.7 µg/mL) | inhibition (Streptococcus agalactiae [19]): 10%
2 | CCCCCC(=O)n1c(=S)n(C(C)=O)c2ccccc21 | 12 µM | inactive | inactive | inactive | inactive | inactive | inactive | inactive | inactive | inactive | inactive | inactive | inactive | inactive | inactive | inactive | inactive | 49 µM (≈ 14.2 µg/mL) | inhibition (Streptococcus agalactiae [20]): 50%
3 | CCCCCC(=O)n1c(=S)[nH]c2ccccc21 | 16 µM | inactive | inactive | inactive | inactive | inactive | inactive | inactive | inactive | inactive | inactive | inactive | inactive | inactive | inactive | inactive | inactive | 170 µM (≈ 42.2 µg/mL) | inhibition (Streptococcus agalactiae [21]): 14%
4 | CC(=O)n1c(=S)[nH]c2ccccc21 | 17 µM | inactive | inactive | inactive | inactive | inactive | inactive | inactive | inactive | inactive | inactive | inactive | inactive | inactive | inactive | inactive | inactive | 460 µM (≈ 88.4 µg/mL) | inhibition (Streptococcus agalactiae [22]): 20%
5 | O=C(c1cccc(Cl)c1)n1c(=S)[nH]c2ccccc21 | 70 µM | inactive | inactive | inactive | inactive | inactive | inactive | inactive | inactive | inactive | inactive | inactive | inactive | inactive | inactive | inactive | inactive | 400 µM (≈ 116 µg/mL) | inhibition (Streptococcus agalactiae [23]): 16%
6 | CC(=O)n1c(=O)n(C(C)=O)c2ccccc21 | – | inactive | inactive | inactive | inactive | inactive | inactive | inactive | inactive | inactive | inactive | inactive | inactive | inactive | inactive | inactive | inactive | 200 µM (≈ 43.6 µg/mL) | inhibition (Streptococcus agalactiae [24]): 10%; inhibition (Streptococcus agalactiae [25]): inactive
7 | CCCC(=O)n1c(=S)[nH]c2ccccc21 | 20 µM | inactive | inactive | inactive | inactive | inactive | inactive | inactive | inactive | inactive | inactive | inactive | inactive | inactive | inactive | inactive | inactive | 190 µM (≈ 41.9 µg/mL) | inhibition (Streptococcus agalactiae [26]): 7%
8 | Sc1nc2ccccc2o1 | 2540 µM | inactive | inactive | inactive | inactive | inactive | inactive | inactive | inactive | inactive | inactive | inactive | inactive | inactive | inactive | inactive | inactive | 3800 µM (≈ 575 µg/mL) | inhibition (Streptococcus agalactiae [27]): 42%
9 | O=C(CCCc1ccccc1)n1c(=S)oc2ccccc21 | 19 µM | inactive | inactive | inactive | inactive | inactive | inactive | inactive | inactive | inactive | inactive | inactive | inactive | inactive | inactive | inactive | inactive | 100 µM (≈ 29.7 µg/mL) | inhibition (Streptococcus agalactiae [28]): 47%
10 | CCC(=O)n1c(=S)[nH]c2ccccc21 | 26 µM | inactive | inactive | inactive | inactive | inactive | inactive | inactive | inactive | inactive | inactive | inactive | inactive | inactive | inactive | inactive | inactive | 180 µM (≈ 37.1 µg/mL) | inhibition (Streptococcus agalactiae [29]): 4%
11 | COC(=O)c1ccc2oc(=S)n(C(=O)CCc3ccccc3)c2c1 | 21 µM | inactive | inactive | inactive | inactive | inactive | inactive | inactive | inactive | inactive | inactive | inactive | inactive | inactive | inactive | inactive | inactive | 200 µM (≈ 68.3 µg/mL) | inhibition (Streptococcus agalactiae [25]): 56%
